ChEMBL document CHEMBL1142894, “Preparation of 5-aryl-3-alkylthio-l,2,4-triazoles and corresponding sulfones with antiinflammatory-analgesic activity” (Bioorg Med Chem, 2007)
The source made the active and inactive calls. The calls are words filed in the database; no cut-off is given here.

Key:
[1] = system: Mus musculus; assay: Gastric-ulcerogenic effect in Swiss albino mouse assessed as lesions at 50 mg/kg, po; type: functional, organism-based; design: dose 50 mg/kg
Outline: (§1)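 Mice killed under deep ether anesthesia 3 h after the writhing test; the oral dose in 0.5% CMC was the one used in that test. Stomachs removed, opened along the great curvature and examined under a dissecting microscope for lesions or bleeding. Reported as ratio of ulceration; n = 6.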

[2] = system: Mus musculus; assay: Antiinflammatory activity against carrageenan-induced paw edema in Swiss albino mouse assessed as swelling thickness at 50 mg/kg, po after 360 mins; type: functional
Outline: (§2)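 Oral dosing in 0.5% CMC; vehicle to controls. Then carrageenan (0.5 mg/25 ll, freshly suspended in 154 mM saline) injected into the right hind paw subplantar tissue; saline into the left paw. Right-left footpad thickness difference measured by dial gauge calliper every 90 min over 6 h. Inhibition % is relative to vehicle control. n = 6; mean ± SEM.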

[3] = system: Mus musculus; assay: Inhibition of p-benzoquinone-induced writhing in Swiss albino mouse at 25 mg/kg, po relative to control; type: functional
Outline: (§3)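 Mice, n = 6 per group, dosed orally with a suspension in 0.5% sodium CMC. 60 min later, 0.1 ml/10 g of 2.5% […] p-benzoquinone in distilled water given ip. Abdominal writhes counted per animal for 15 min, starting 5 min after injection. Expressed as % change in mean writhing count versus vehicle controls.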

[4] = system: Mus musculus; assay: Analgesic activity against p-benzoquinone-induced abdominal constriction in Swiss albino mouse assessed as number of writhings at 200 mg/kg, po; type: functional, Abdomen
Outline: (§4)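 Test samples given orally in 0.5% CMC; vehicle to controls. 60 min later, 2.5% (v/v) p-benzoquinone in distilled water, 0.1 ml/10 g, given i.p. Mice housed singly; writhes counted for 15 min starting 5 min after injection. Activity is % change from vehicle controls. n = 6; mean ± SEM.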

[5] = system: Mus musculus; assay: Antiinflammatory activity against carrageenan-induced paw edema in Swiss albino mouse assessed as swelling thickness at 25 mg/kg, po after 180 mins; type: functional; outline: as §2
[6] = system: Mus musculus; assay: Inhibition of carrageenan-induced paw edema in Swiss albino mouse at 100 mg/kg, po after 360 mins relative to control; type: functional; details: 6 h; outline: as §2
[7] = system: Mus musculus; assay: Analgesic activity against p-benzoquinone-induced abdominal constriction in Swiss albino mouse assessed as number of writhings at 50 mg/kg, po; type: functional, Abdomen; outline: as §4
[8] = system: Mus musculus; assay: Inhibition of carrageenan-induced paw edema in Swiss albino mouse at 25 mg/kg, po after 180 mins relative to control; type: functional; details: 3 h; outline: as §2
[9] = system: Mus musculus; assay: Inhibition of carrageenan-induced paw edema in Swiss albino mouse at 25 mg/kg, po after 360 mins relative to control; type: functional; details: 6 h; outline: as §2
[10] = system: Mus musculus; assay: Antiinflammatory activity against carrageenan-induced paw edema in Swiss albino mouse assessed as swelling thickness at 200 mg/kg, po after 90 mins; type: functional; outline: as §2
[11] = system: Mus musculus; assay: Analgesic activity against p-benzoquinone-induced abdominal constriction in Swiss albino mouse assessed as number of writhings at 100 mg/kg, po; type: functional, Abdomen; outline: as §4
[12] = system: Mus musculus; assay: Antiinflammatory activity against carrageenan-induced paw edema in Swiss albino mouse assessed as swelling thickness at 50 mg/kg, po after 270 mins; type: functional; outline: as §2
[13] = system: Mus musculus; assay: Antiinflammatory activity against carrageenan-induced paw edema in Swiss albino mouse assessed as swelling thickness at 200 mg/kg, po after 270 mins; type: functional; outline: as §2
[14] = system: Mus musculus; assay: Inhibition of carrageenan-induced paw edema in Swiss albino mouse at 50 mg/kg, po after 360 mins relative to control; type: functional; details: 6 h
Outline: (§5)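 Mice, n = 6 per group. Test agent given orally as a suspension in 0.5% sodium CMC in distilled water; controls received vehicle only. Afterwards, 0.5 mg/25 ll carrageenan in saline (154 mM NaCl) injected subplantar into the right hind paw, saline into the left. Right-minus-left footpad thickness measured by dial gauge caliper every 90 min for 6 h. Inhibition is relative to vehicle-control group means.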

[15] = system: Mus musculus; assay: Inhibition of carrageenan-induced paw edema in Swiss albino mouse at 25 mg/kg, po after 90 mins relative to control; type: functional; details: 1.5 h; outline: as §2
[16] = system: Mus musculus; assay: Inhibition of p-benzoquinone-induced writhing in Swiss albino mouse at 100 mg/kg, po relative to control; type: functional; outline: as §3
[17] = system: Mus musculus; assay: Inhibition of carrageenan-induced paw edema in Swiss albino mouse at 100 mg/kg, po after 180 mins relative to control; type: functional; details: 3 h; outline: as §2
[18] = system: Mus musculus; assay: Inhibition of p-benzoquinone-induced writhing in Swiss albino mouse at 200 mg/kg, po relative to control; type: functional; outline: as §3
[19] = system: Mus musculus; assay: Acute toxicity in Swiss albino mouse assessed as lethal effect at 200 mg/kg/day, po after 72 hrs; type: organism-based; design: route oral; details: in vivo
Outline: (§6)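 Oral single dose suspended in 0.5% carboxymethylcellulose, given after a 24 h fast; food and water returned 1 h after dosing. Vehicle-only controls. Mice observed at 1 h, then once daily for 72 h, for toxic signs and mortality.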

[20] = system: Mus musculus; assay: Inhibition of carrageenan-induced paw edema in Swiss albino mouse at 200 mg/kg, po after 360 mins relative to control; type: functional; details: 6 h; outline: as §2
[21] = system: Mus musculus; assay: Antiinflammatory activity against carrageenan-induced paw edema in Swiss albino mouse assessed as swelling thickness at 25 mg/kg, po after 90 mins; type: functional; outline: as §2
[22] = system: Mus musculus; assay: Antiinflammatory activity against carrageenan-induced paw edema in Swiss albino mouse assessed as swelling thickness at 50 mg/kg, po after 180 mins; type: functional; outline: as §2
[23] = system: Mus musculus; assay: Inhibition of carrageenan-induced paw edema in Swiss albino mouse at 25 mg/kg, po after 270 mins relative to control; type: functional; details: 4.5 h; outline: as §2
[24] = system: Mus musculus; assay: Inhibition of carrageenan-induced paw edema in Swiss albino mouse at 50 mg/kg, po after 180 mins relative to control; type: functional; details: 3 h; outline: as §2
[25] = system: Mus musculus; assay: Antiinflammatory activity against carrageenan-induced paw edema in Swiss albino mouse assessed as swelling thickness at 50 mg/kg, po after 90 mins; type: functional; outline: as §2
[26] = system: Mus musculus; assay: Acute toxicity in Swiss albino mouse assessed as lethal effect at 50 mg/kg/day, po after 72 hrs; type: organism-based; design: route oral; details: in vivo; outline: as §6
[27] = system: Mus musculus; assay: Antiinflammatory activity against carrageenan-induced paw edema in Swiss albino mouse assessed as swelling thickness at 25 mg/kg, po after 360 mins; type: functional; outline: as §2
[28] = system: Mus musculus; assay: Acute toxicity in Swiss albino mouse assessed as lethal effect at 25 mg/kg/day, po after 72 hrs; type: organism-based; design: route oral; details: in vivo; outline: as §6
[29] = system: Mus musculus; assay: Analgesic activity against p-benzoquinone-induced abdominal constriction in Swiss albino mouse assessed as number of writhings at 25 mg/kg, po; type: functional, Abdomen; outline: as §4
[30] = system: Mus musculus; assay: Inhibition of carrageenan-induced paw edema in Swiss albino mouse at 100 mg/kg, po after 270 mins relative to control; type: functional; details: 4.5 h; outline: as §2
[31] = system: Mus musculus; assay: Inhibition of carrageenan-induced paw edema in Swiss albino mouse at 50 mg/kg, po after 270 mins relative to control; type: functional; details: 4.5 h; outline: as §5
[32] = system: Mus musculus; assay: Antiinflammatory activity against carrageenan-induced paw edema in Swiss albino mouse assessed as swelling thickness at 200 mg/kg, po after 360 mins; type: functional; outline: as §2
[33] = system: Mus musculus; assay: Acute toxicity in Swiss albino mouse assessed as lethal effect at 100 mg/kg/day, po after 72 hrs; type: organism-based; design: route oral; details: in vivo; outline: as §6
[34] = system: Mus musculus; assay: Inhibition of carrageenan-induced paw edema in Swiss albino mouse at 200 mg/kg, po after 270 mins relative to control; type: functional; details: 4.5 h; outline: as §2
[35] = system: Mus musculus; assay: Antiinflammatory activity against carrageenan-induced paw edema in Swiss albino mouse assessed as swelling thickness at 100 mg/kg, po after 360 mins; type: functional; outline: as §2
[36] = system: Mus musculus; assay: Antiinflammatory activity against carrageenan-induced paw edema in Swiss albino mouse assessed as swelling thickness at 100 mg/kg, po after 270 mins; type: functional; outline: as §2
[37] = system: Mus musculus; assay: Antiinflammatory activity against carrageenan-induced paw edema in Swiss albino mouse assessed as swelling thickness at 100 mg/kg, po after 180 mins; type: functional; outline: as §2
[38] = system: Mus musculus; assay: Antiinflammatory activity against carrageenan-induced paw edema in Swiss albino mouse assessed as swelling thickness at 100 mg/kg, po after 90 mins; type: functional; outline: as §2
[39] = system: Mus musculus; assay: Inhibition of carrageenan-induced paw edema in Swiss albino mouse at 100 mg/kg, po after 90 mins relative to control; type: functional; details: 1.5 h; outline: as §2
[40] = system: Mus musculus; assay: Antiinflammatory activity against carrageenan-induced paw edema in Swiss albino mouse assessed as swelling thickness at 200 mg/kg, po after 180 mins; type: functional; outline: as §2
[41] = system: Mus musculus; assay: Inhibition of carrageenan-induced paw edema in Swiss albino mouse at 50 mg/kg, po after 90 mins relative to control; type: functional; details: 1.5 h; outline: as §5
[42] = system: Mus musculus; assay: Gastric-ulcerogenic effect in Swiss albino mouse assessed as lesions at 25 mg/kg, po; type: functional, organism-based; design: dose 25 mg/kg; outline: as §1
[43] = system: Mus musculus; assay: Antiinflammatory activity against carrageenan-induced paw edema in Swiss albino mouse assessed as swelling thickness at 25 mg/kg, po after 270 mins; type: functional; outline: as §2
[44] = system: Mus musculus; assay: Inhibition of p-benzoquinone-induced writhing in Swiss albino mouse at 50 mg/kg, po relative to control; type: functional; outline: as §3
[45] = system: Mus musculus; assay: Inhibition of carrageenan-induced paw edema in Swiss albino mouse at 200 mg/kg, po after 90 mins relative to control; type: functional; details: 1.5 h; outline: as §2

With `CCSc1nc(-c2ccc(Cl)cc2)n[nH]1` the Activity [1] was “Active”, the Activity [2] was 43.1 10^-2mm and the inhibition in vivo at 25 mg/kg [3] was 12.3%. For the same compound, the Activity [4] was 44.8, the Activity [5] was 49.9 10^-2mm and the inhibition in vivo at 100 mg/kg [6] was 35.8%. For the same compound, the Activity [7] was 34.2, the inhibition in vivo at 25 mg/kg [8] was 15.9% and the inhibition in vivo at 25 mg/kg [9] was 17.1%. For the same compound, the Activity [10] was 51.8 10^-2mm, the Activity [11] was 33.8 and the Activity [12] was 45.8 10^-2mm. The Activity [13] was 63.5 10^-2mm, the inhibition in vivo at 50 mg/kg [14] was 40.1% and the inhibition in vivo at 25 mg/kg [15] was 13.7%. For the same compound, the inhibition in vivo at 100 mg/kg [16] was 28.5%, the inhibition in vivo at 100 mg/kg [17] was 25.8% and the inhibition in vivo at 200 mg/kg [18] was 12.8%. For the same compound, the Activity [19] was “Non-toxic”, the inhibition in vivo at 200 mg/kg [20] was 3.4% and the Activity [21] was 45.9 10^-2mm. For the same compound, the Activity [22] was 43.2 10^-2mm, the inhibition in vivo at 25 mg/kg [23] was 16.9% and the inhibition in vivo at 50 mg/kg [24] was 27.3%. For the same compound, the Activity [25] was 39.1 10^-2mm, the Activity [26] was “Non-toxic” and the Activity [27] was 59.7 10^-2mm. For the same compound, the Activity [28] was “Non-toxic”, the Activity [29] was 45.1 and the inhibition in vivo at 100 mg/kg [30] was 30.8%. For the same compound, the inhibition in vivo at 50 mg/kg [31] was 29.3%, the Activity [32] was 74.2 10^-2mm and the Activity [33] was “Non-toxic”. For the same compound, the inhibition in vivo at 200 mg/kg [34] was 2%, the Activity [35] was 44.2 10^-2mm and the Activity [36] was 40.7 10^-2mm. For the same compound, the Activity [37] was 38.2 10^-2mm, the Activity [38] was 34.3 10^-2mm and the inhibition in vivo at 100 mg/kg [39] was 23.4%. The Activity [40] was 59.9 10^-2mm, the inhibition in vivo at 50 mg/kg [41] was 26.5% and the Activity [42] was “Active”. For the same compound, the Activity [43] was 63.5 10^-2mm, the inhibition in vivo at 50 mg/kg [44] was 33.5% and the inhibition in vivo at 200 mg/kg [45] was 2.6%.
